Calls of active or inactive are those of the source. No cut-off for these calls is given here.
What was measured:
LNCaP [1] = assay: Cytotoxicity against human LNCAP cells up to 5 uM after 72 hrs by resazurin-based colorimetric assay; assay type: functional, cell-based
How it was run: (§1)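 Androgen-sensitive human prostate adenocarcinoma line (LNCaP). Doxorubicin served as positive control and DMSO as negative control. Compounds were tested at concentrations up to 5.0 μM.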

SF-268 [2] = assay: Cytotoxicity against human SF268 cells up to 5 uM after 72 hrs by resazurin-based colorimetric assay; assay type: functional, cell-based
How it was run: (§2)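 Doxorubicin (positive) and DMSO (negative) were run as controls. Compounds were tested up to a highest concentration of 5.0 μM.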

MCF7 [3] = assay: Cytotoxicity against human MCF7 cells up to 5 uM after 72 hrs by resazurin-based colorimetric assay; assay type: functional, cell-based
How it was run: (§3)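 Human breast cancer line (MCF-7). Doxorubicin was the positive control and DMSO the negative control. Testing went up to 5.0 μM.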

NCI-H460 [4] = assay: Cytotoxicity against human NCI-H460 cells up to 5 uM after 72 hrs by resazurin-based colorimetric assay; assay type: functional, cell-based
How it was run: (§4)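 Human non-small-cell lung cancer line (NCI-H460). Doxorubicin was included as positive control and DMSO as negative control. The maximum concentration tested was 5.0 μM.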

HFF [5] = assay: Cytotoxicity against human HFF cells up to 5 uM after 72 hrs by resazurin-based colorimetric assay; assay type: cell-based; how it was run: as §2
PC-3M [6] = assay: Cytotoxicity against human PC3M cells up to 5 uM after 72 hrs by resazurin-based colorimetric assay; assay type: functional, cell-based
How it was run: (§5)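 Metastatic human prostate adenocarcinoma line (PC-3M). Controls were doxorubicin (positive) and DMSO (negative). The highest concentration tested was 5.0 μM.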

NCI-H460 [7] = assay: Cytotoxicity against human NCI-H460 cells after 72 hrs by resazurin-based colorimetric assay; assay type: functional, cell-based; conditions: NCI-H460, 72 h; how it was run: as §4
PC-3M [8] = assay: Cytotoxicity against human PC3M cells after 72 hrs by resazurin-based colorimetric assay; assay type: functional, cell-based; how it was run: as §5
MCF7 [9] = assay: Cytotoxicity against human MCF7 cells after 72 hrs by resazurin-based colorimetric assay; assay type: functional, cell-based; conditions: MCF7, 72 h; how it was run: as §3
SF-268 [10] = assay: Cytotoxicity against human SF268 cells after 72 hrs by resazurin-based colorimetric assay; assay type: functional, cell-based; conditions: SF-268, 72 h; how it was run: as §2
LNCaP [11] = assay: Cytotoxicity against human LNCAP cells after 72 hrs by resazurin-based colorimetric assay; assay type: functional, cell-based; how it was run: as §1
HFF [12] = assay: Cytotoxicity against human HFF cells after 72 hrs by resazurin-based colorimetric assay; assay type: cell-based; how it was run: as §2

Structure (SMILES)	Activity (LNCaP [1])	Activity (SF-268 [2])	Activity (MCF7 [3])	Activity (NCI-H460 [4])	Activity (HFF [5])	Activity (PC-3M [6])	IC50 (NCI-H460 [7])	IC50 (PC-3M [8])	IC50 (MCF7 [9])	IC50 (SF-268 [10])	IC50 (LNCaP [11])	IC50 (HFF [12])
C/C(=C1/C(=O)C[C@H]2[C@@H]3[C@@H]4O[C@@H]4[C@@]4(O)CC=CC(=O)[C@]4(C)[C@H]3CC[C@]12C)[C@H]1C[C@]2(C)O[C@]2(C)[C@H](O)O1	inactive	inactive	inactive	inactive	Non-Toxic	inactive						
CC(=O)OC[C@]12CC[C@H]3[C@@H](CC=C4CC=CC(=O)[C@@]43C)[C@]1(O)CC[C@@]2(O)[C@@](C)(O)[C@H]1CC(C)=C(CO)C(=O)O1							> 5000 nM	> 5000 nM	> 5000 nM	> 5000 nM	3700 nM	
CC(=O)OC[C@]12CC[C@H]3[C@@H](CC=C4C[C@@H](OS(=O)(=O)O)CC(=O)[C@@]43C)[C@]1(O)[C@@H](OC(C)=O)C[C@@]2(O)[C@@](C)(O)[C@H]1CC(C)=C(C)C(=O)O1							2500 nM	430 nM	> 5000 nM	2800 nM	120 nM	
CC(=O)OC[C@]12CC[C@H]3[C@@H](CC=C4C=CCC(=O)[C@@]43C)[C@]1(O)[C@@H](OC(C)=O)C[C@@]2(O)[C@@](C)(O)[C@H]1CC(CO)=C(C)C(=O)O1	inactive	inactive	inactive	inactive	Non-Toxic	inactive						
CC(=O)OC[C@]12CC[C@H]3[C@@H](CC=C4C[C@@H](OS(=O)(=O)O)CC(=O)[C@@]43C)[C@]1(O)CC[C@@]2(O)[C@@](C)(O)[C@H]1CC(C)=C(C)C(=O)O1							3800 nM	560 nM	2200 nM	> 5000 nM	210 nM	> 5000 nM
CC(=O)OC[C@]12CC[C@H]3[C@@H](CC=C4CC=CC(=O)[C@@]43C)[C@]1(O)CC[C@@H]2[C@@](C)(O)[C@@H]1OC(=O)C(C)=C(C)[C@@H]1O	inactive	inactive	inactive	inactive	Non-Toxic	inactive						
CC(=O)OC[C@]12CC[C@H]3[C@@H](CC=C4CC=CC(=O)[C@@]43C)[C@]1(O)[C@@H](OC(C)=O)C[C@@]2(O)[C@@](C)(O)[C@H]1CC(CO[C@@H]2O[C@H](CO)[C@@H](O)[C@H](O)[C@H]2O)=C(C)C(=O)O1	inactive	inactive	inactive	inactive	Non-Toxic	inactive						
CC1=C(CO)C(=O)O[C@@H]([C@@H](C)[C@H]2CC[C@H]3[C@@H]4C[C@H]5O[C@]56[C@@H](O)C=CC(=O)[C@]6(C)[C@H]4CC[C@]23C)C1 [WITHAFERIN A]							< 400 nM	410 nM		< 400 nM		> 6800 nM
CC(=O)OC[C@]12CC[C@H]3[C@@H](CC=C4CC=CC(=O)[C@@]43C)[C@]1(O)[C@@H](OC(C)=O)C[C@@]2(O)[C@@](C)(O)[C@H]1CC(C)=C(CO[C@@H]2O[C@H](CO)[C@@H](O)[C@H](O)[C@H]2O)C(=O)O1	inactive	inactive	inactive	inactive	Non-Toxic	inactive						
CC(=O)OC[C@]12CC[C@H]3[C@@H](CC=C4CC=CC(=O)[C@@]43C)[C@]1(O)[C@@H](O)C[C@@]2(O)[C@@](C)(O)[C@H]1CC(C)=C(C)C(=O)O1							> 2500 nM	600 nM	> 2500 nM	> 2500 nM	190 nM	
CC1=C(C)C(=O)O[C@@H]([C@](C)(O)[C@H]2CC[C@@]3(O)[C@@H]4[C@@H]5O[C@@H]5[C@@]5(O)CC=CC(=O)[C@]5(C)[C@H]4CC[C@]23C)C1	inactive	inactive	inactive	inactive	Non-Toxic	inactive						
COc1cccc2c1C(=O)c1c(O)c3c(c(O)c1C2=O)C[C@@](O)(C(=O)CO)C[C@@H]3O[C@H]1C[C@H](N)[C@H](O)[C@H](C)O1 [DOXORUBICIN]								250 nM	320 nM			
CC(=O)OC[C@]12CC[C@H]3[C@@H](CC=C4CC=CC(=O)[C@@]43C)[C@]1(O)CC[C@@H]2[C@@](C)(O)[C@H]1CC(C)=C(C)C(=O)O1	inactive	inactive	inactive	inactive	Non-Toxic	inactive						
CC(=O)OC[C@]12CC[C@H]3[C@@H](CC=C4CC=CC(=O)[C@@]43C)[C@]1(O)[C@@H](OC(C)=O)C[C@@]2(O)[C@@](C)(O)[C@H]1CC(C)=C(CO)C(=O)O1	inactive	inactive	inactive	inactive	Non-Toxic	inactive						
CC(=O)OC[C@]12CC[C@H]3[C@@H](C[C@H]4O[C@]45CC=CC(=O)[C@]35C)[C@]1(O)[C@@H](OC(C)=O)C[C@@]2(O)[C@@](C)(O)[C@H]1CC(C)=C(C)C(=O)O1							> 2500 nM	1800 nM	> 2500 nM	> 2500 nM	1200 nM	

From ChEMBL document CHEMBL4431309, “17β-Hydroxy-18-acetoxywithanolides from Aeroponically Grown Physalis crassifolia and Their Potent and Selective Cytotoxicity for Prostate Cancer Cells” (J Nat Prod, 2016)
